Experimental data pooled from the literature.
Compare with care: the assays were run in different laboratories.
Cell line: HT-29
Read-out: cell growth or viability

COc1ccc(C(=O)/C=C/c2cc3c(cc2Br)OCO3)cc1S(N)(=O)=O gave a GI50 of 1900 nM (SRB; 48 h).
For CCN(CC)CCNC(=O)c1c(C)[nH]c(/C=C2\C(=O)Nc3ccc(F)cc32)c1C, the inhibition was 59.5% (30 µM).
COc1ccc(C(=O)/C=C/c2cccc(Br)c2)cc1S(N)(=O)=O gave a GI50 of 1600 nM (SRB; 48 h).
For Cc1cc(C)n(C(=S)[S][Au][PH](CCCCCC[PH]([Au][S]C(=S)n2nc(C)cc2C)(c2ccccc2)c2ccccc2)(c2ccccc2)c2ccccc2)n1, the GI50 was 458 nM.
With CC/C(=C(\c1ccccc1)c1ccc(OCCN(C)C)cc1)c1ccccc1 the EC90 was 8400 nM (ATP luminescence; 72 h).
The inhibition of Cn1c(=O)c(NN=C2C(=O)Nc3ccc(F)cc32)nc2ccccc21 is reported as 48.1% (30 µM).
COc1cccc(Oc2ccccc2NC(=O)CNC(=O)c2cccc3ccccc23)c1 gave a GI50 of 110 nM (SRB; 48 h).
With S=C([S][Au-][P+](CCCCCC[P+]([Au-][S]C(=S)n1cccn1)(c1ccccc1)c1ccccc1)(c1ccccc1)c1ccccc1)n1cccn1 the GI50 was 642 nM.
